Measured values reported in ChEMBL document CHEMBL1125418, “Antimycobacterial activity of a series of pyrazinoic acid esters” (1992).

Tests used:
[1] = tested on: Mycobacterium tuberculosis; assay: In vitro activity against Mycobacterium. tuberculosis (strain type-BUR)at pH 5.8; format: functional
[2] = tested on: Mycobacterium tuberculosis; assay: In vitro activity against Mycobacterium. tuberculosis (strain type-ATCC 35828)at pH 5.8; format: functional
Method in brief: (§1)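 Middlebrook 7H10 agar plus 10% OADC at pH 5.8 in compartmented plates, with serial twofold dilutions from 200 to 3.12 µg/mL. Plates were prepared 24–48 h before use and stored at 4 °C. A drug-free compartment was included per isolate. Incubation was 37 °C for 4 weeks. MIC was the lowest level producing 99% (2 log) inhibition of growth.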

[3] = tested on: Mycobacterium tuberculosis; assay: In vitro activity against Mycobacterium. tuberculosis (strain type-BUR)at pH 6.6; format: functional
Method in brief: (§2)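 Twofold serial dilutions (200–3.12 µg/mL) in 7H10 agar with 10% OADC enrichment at pH 6.6, in compartmented plates. Plates were stored at 4 °C and used within 24–48 h. A no-drug compartment served as control for each isolate. Plates were incubated for 4 weeks at 37 °C. MIC was the lowest concentration giving 99% (2 log) growth inhibition.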

[4] = tested on: Mycobacterium tuberculosis; assay: In vitro activity against Mycobacterium. tuberculosis (strain type-ATCC 35828)at pH 6.6; format: functional; method in brief: as §2
Mycobacterium kansasii [5] = assay: In vitro activity against Mycobacterium. kansasii (strain type-SWK).at pH 5.8; format: functional
Method in brief: (§3)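 Pyrazinamide-resistant isolate SWK tested on Middlebrook 7H10 agar plus 10% OADC adjusted to pH 5.8. Compartmented plates hold 2-fold dilutions from 200 to 3.12 µg/mL, prepared 24–48 h before use and kept at 4 °C, with a drug-free compartment. Incubation was 37 °C for 4 weeks. MIC is the lowest level causing 99% (2 log) growth inhibition.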

Mycobacterium kansasii [6] = assay: In vitro activity against Mycobacterium. kansasii (strain type-SWK).at pH 6.6; format: functional
Method in brief: (§4)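 MIC for pyrazinamide-resistant isolate SWK by agar dilution in Middlebrook 7H10 with 10% OADC at pH 6.6. Serial 2-fold dilutions run 200–3.12 µg/mL in compartmented plates prepared 24–48 h in advance and stored at 4 °C. A drug-free control is included. Plates were held at 37 °C for 4 weeks. The endpoint is 99% (2 log) inhibition of growth.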

[7] = tested on: Mycobacterium tuberculosis; assay: In vitro activity against Mycobacterium. tuberculosis (strain type-H37Rv) at pH 5.8; format: functional; conditions: Mycobacterium tuberculosis; read-out: MIC
[8] = tested on: Mycobacterium tuberculosis; assay: In vitro activity against Mycobacterium strain ATCC 35828 (Mycobacterium tuberculosis); format: functional
Method in brief: (§5)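 Agar dilution in compartmented plates of Middlebrook 7H10 agar with 10% OADC, adjusted to pH 5.8 or pH 6.6. Twofold compound dilutions spanned 200–3.12 µg/mL. Plates were made 24–48 h ahead and held at 4 °C. MIC (µg/mL) was the lowest concentration giving 99% (2 log) growth inhibition.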

[9] = tested on: Mycobacterium tuberculosis; assay: In vitro activity against Mycobacterium strain BAK (Mycobacterium tuberculosis); format: functional; conditions: Mycobacterium tuberculosis; read-out: MIC
[10] = tested on: Mycobacterium tuberculosis; assay: In vitro activity against Mycobacterium strain BUR (Mycobacterium tuberculosis); format: functional; method in brief: as §5
[11] = tested on: Mycobacterium tuberculosis; assay: In vitro activity against Mycobacterium strain CES (Mycobacterium tuberculosis); format: functional; method in brief: as §5
[12] = tested on: Mycobacterium tuberculosis; assay: In vitro activity against Mycobacterium strain DOL (Mycobacterium tuberculosis); format: functional
[13] = tested on: Mycobacterium tuberculosis; assay: (§6) In vitro activity against Mycobacterium strain DOU (Mycobacterium tuberculosis); format: functional; method in brief: as §5
[14] = tested on: Mycobacterium tuberculosis; assay: In vitro activity against Mycobacterium. tuberculosis (strain type-ATCC 35828) at pH 6.6; format: functional; method in brief: as §2
[15] = tested on: Mycobacterium tuberculosis; assay: (§7) In vitro activity against Mycobacterium strain GLA (Mycobacterium tuberculosis); format: functional; conditions: Mycobacterium tuberculosis; read-out: MIC
Mycobacterium kansasii [16] = assay: In vitro activity against Mycobacterium. kansasii (strain type-SWK)at pH 5.8; format: functional; method in brief: as §3
Mycobacterium kansasii [17] = assay: In vitro activity against Mycobacterium strain SWK (Mycobacterium kansasii); format: functional
Method in brief: (§8)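 Agar dilution MIC against pyrazinamide-resistant clinical isolates on Middlebrook 7H10 agar with 10% OADC at pH 5.8 or pH 6.6. Serial 2-fold dilutions span 200–3.12 µg/mL in compartmented plates made 24–48 h ahead and stored at 4 °C. Each isolate has a drug-free control. Plates were incubated at 37 °C for 4 weeks. MIC is the lowest concentration giving 99% (2 log) growth inhibition.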

Mycobacterium kansasii [18] = assay: In vitro activity against Mycobacterium. kansasii (strain type-SWK) pH 6.6; format: functional; method in brief: as §4
[19] = tested on: Mycobacterium tuberculosis; assay: (§9) In vitro activity against Mycobacterium. tuberculosis (strain type-H37Rv) at pH 6.6; format: functional; method in brief: as §2
[20] = tested on: Mycobacterium tuberculosis; assay: In vitro activity against Mycobacterium strain ING (Mycobacterium tuberculosis); format: functional; method in brief: as §5
[21] = tested on: Mycobacterium tuberculosis; assay: In vitro activity against Mycobacterium strain LEL (Mycobacterium tuberculosis); format: functional
[22] = tested on: Mycobacterium tuberculosis; assay: In vitro activity against Mycobacterium strain MCQ (Mycobacterium tuberculosis); format: functional; method in brief: as §5
[23] = tested on: Mycobacterium tuberculosis; assay: In vitro activity against Mycobacterium strain SMA (Mycobacterium tuberculosis); format: functional
[24] = tested on: Mycobacterium tuberculosis; assay: In vitro activity against Mycobacterium strain WOO (Mycobacterium tuberculosis); format: functional; method in brief: as §5
[25] = tested on: Mycobacterium tuberculosis; assay: In vitro activity against Mycobacterium strain DUB (Mycobacterium tuberculosis); format: functional
Mycobacterium kansasii [26] = assay: In vitro activity against Mycobacterium strain SCH (Mycobacterium kansasii); format: functional; method in brief: as §8
Mycobacterium kansasii [27] = assay: In vitro activity against Mycobacterium. kansasii (strain type-SWK)at pH 6.6; format: functional; method in brief: as §4
[28] = tested on: Mycobacterium tuberculosis; assay: as §9; format: functional; conditions: Mycobacterium tuberculosis; read-out: MIC
[29] = tested on: Mycobacterium tuberculosis; assay: as §7
[30] = tested on: Mycobacterium tuberculosis; assay: In vitro inhibitory activity against Mycobacterium strain BUR (Mycobacterium tuberculosis)
[31] = tested on: Mycobacterium tuberculosis; assay: In vitro inhibitory activity against Mycobacterium tuberculosis (strain type-BUR) at pH 5.8
[32] = tested on: Mycobacterium tuberculosis; assay: In vitro activity against Mycobacterium strains on DOL (Mycobacterium tuberculosis)
[33] = tested on: Mycobacterium tuberculosis; assay: In vitro inhibitory activity against Mycobacterium tuberculosis (strain type-ATCC 35828) at pH 5.8; format: functional; method in brief: as §1
[34] = tested on: Mycobacterium tuberculosis; assay: In vitro inhibitory activity against Mycobacterium tuberculosis (strain type-ATCC 35828)at pH 6.6; format: functional; method in brief: as §2
[35] = tested on: Mycobacterium tuberculosis; assay: In vitro inhibitory activity against Mycobacterium strain DUB (Mycobacterium tuberculosis)
[36] = tested on: Mycobacterium tuberculosis; assay: In vitro inhibitory activity against Mycobacterium strain GLA (Mycobacterium tuberculosis); format: functional; method in brief: as §5
Mycobacterium kansasii [37] = assay: In vitro activity inhibitory against Mycobacterium. kansasii (strain type-SWK) at pH 5.8; format: functional; method in brief: as §3
Mycobacterium kansasii [38] = assay: In vitro inhibitory activity inhibitory against Mycobacterium. kansasii (strain type-SWK) at pH 6.6; format: functional; method in brief: as §4
[39] = tested on: Mycobacterium tuberculosis; assay: In vitro inhibitory activity against Mycobacterium tuberculosis (strain type-H37Rv) at pH 6.6; format: functional
[40] = tested on: Mycobacterium tuberculosis; assay: In vitro inhibitory activity against Mycobacterium tuberculosis (strain type-BUR) at pH 6.6; format: functional; method in brief: as §2
[41] = tested on: Mycobacterium tuberculosis; assay: In vitro inhibitory activity against Mycobacterium tuberculosis (strain type-H37Rv) at pH 5.8; format: functional; method in brief: as §1
[42] = tested on: Mycobacterium tuberculosis; assay: In vitro inhibitory activity against Mycobacterium strain LEL (Mycobacterium tuberculosis); format: functional; method in brief: as §5
[43] = tested on: Mycobacterium tuberculosis; assay: In vitro inhibitory activity against Mycobacterium strain MCQ (Mycobacterium tuberculosis)
[44] = tested on: Mycobacterium tuberculosis; assay: In vitro activity against Mycobacterium strains on SMA (Mycobacterium tuberculosis)
[45] = tested on: Mycobacterium tuberculosis; assay: In vitro inhibitory activity against Mycobacterium strain WOO (Mycobacterium tuberculosis)
[46] = tested on: Mycobacterium tuberculosis; assay: as §6
[47] = tested on: Mycobacterium tuberculosis; assay: In vitro inhibitory activity against Mycobacterium strain ING (Mycobacterium tuberculosis); format: functional; method in brief: as §5
[48] = tested on: Mycobacterium tuberculosis; assay: In vitro inhibitory activity against Mycobacterium strains on BAK (Mycobacterium tuberculosis)
[49] = tested on: Mycobacterium tuberculosis; assay: In vitro activity against Mycobacterium tuberculosis (strain type-BUR) at pH 5.8; format: functional; method in brief: as §1
[50] = tested on: Mycobacterium tuberculosis; assay: In vitro inhibitory activity against Mycobacterium tuberculosis (strain type-ATCC 35828) pH 6.6; format: functional; method in brief: as §2
[51] = tested on: Mycobacterium tuberculosis; assay: In vitro inhibitory activity against Mycobacterium tuberculosis (strain type-ATCC 35828)at pH 5.8; format: functional; method in brief: as §1
Mycobacterium kansasii [52] = assay: In vitro inhibitory activity against Mycobacterium kansasii (strain type-SWK) pH 6.6; format: functional; method in brief: as §4
Mycobacterium kansasii [53] = assay: In vitro inhibitory activity against Mycobacterium kansasii (strain type-SWK)at pH 5.8; format: functional; method in brief: as §3
[54] = Mycobacterium tuberculosis, read-out: MIC

Measured: MIC

O=C(OC(C(F)(F)F)C(F)(F)F)c1cnccn1
100 µg/mL: [1]; [54]
200 µg/mL: [2]

O=C(Oc1ccc(-c2ccccc2)cc1)c1cnccn1
100 µg/mL: [4] | Mycobacterium kansasii [6]
25 µg/mL: Mycobacterium kansasii [5] | [2]
50 µg/mL: [3]
6.25 µg/mL: [7]

O=C(OCC(F)(F)F)c1cnccn1
25 µg/mL: [8] | [9] | [10] | [1]; [54] | [12] | [7] | [20] | [22] | [23] | [24] | [2] | [25]; [54] | Mycobacterium kansasii [26]
50 µg/mL: [21]
200 µg/mL: Mycobacterium kansasii [17]
12.5 µg/mL: [11] | [15]
100 µg/mL: [13] | Mycobacterium kansasii [16] | [19]
> 200 µg/mL: [14] | Mycobacterium kansasii [18]

C=CCOC(=O)c1cnccn1
200 µg/mL: [4] | [28]
< 3.12 µg/mL: [11] | [12]; [54] | Mycobacterium kansasii [16] | [7] | [22]
6.25 µg/mL: [8] | [10] | [1] | Mycobacterium kansasii [17] | [24] | [29] | [2] | [25] | Mycobacterium kansasii [26]
12.5 µg/mL: Mycobacterium kansasii [27]
3.12 µg/mL: [9] | [13] | [20] | [21] | [23]

CC(C)(C)c1ccc(OC(=O)c2cnccn2)cc1
25 µg/mL: [1]; [54] | [4] | Mycobacterium kansasii [16] | [2]
50 µg/mL: [3]

NC(=O)c1cnccn1 [PYRAZINAMIDE]
200 µg/mL: [40]
12.5 µg/mL: [36] | [41] | [47]
>200 µg/mL: [39]
> 200 µg/mL: [8] | [33] | [34] | Mycobacterium kansasii [37] | Mycobacterium kansasii [38] | Mycobacterium kansasii [17] | [42] | Mycobacterium kansasii [26]
25 µg/mL: [30] | [31] | [32] | [43] | [46]
50 µg/mL: [35] | [44] | [45] | [48]

CN(C)CCOC(=O)c1cnccn1
100 µg/mL: Mycobacterium kansasii [17] | [39]; [54]
12.5 µg/mL: [12]; [54] | [41]
> 200 µg/mL: [50] | Mycobacterium kansasii [52]
25 µg/mL: [9] | [10] | [49] | [11] | [13] | [51] | [15] | [20] | [21]; [54] | [22] | [23]; [54] | [24] | [25]; [54]
200 µg/mL: Mycobacterium kansasii [53]
50 µg/mL: [8] | Mycobacterium kansasii [26]
